Test results from ChEMBL document CHEMBL1914430, “Synthesis of some new 1,3,5-trisubstituted pyrazolines bearing benzene sulfonamide as anticancer and anti-inflammatory agents” (Bioorg Med Chem Lett, 2011).

Columns and labels:
Format in all cases: functional
TK-10 = assay: Anticancer activity against human TK10 cells after 48 hrs; conditions: TK-10, 48 h
Procedure, shortened: (§1)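 NCI ~60 human tumour cell line panel with a 48 h incubation. GI50 is the concentration giving a 50% fall in net growth, TGI gives total growth inhibition, and LC50 gives a net 50% loss of initial cells. An effect not reached or exceeded is reported as greater or less than the highest or lowest concentration tested.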

CCRF-CEM = assay: Anticancer activity against human CCRF-CEM cells after 48 hrs
Procedure, shortened: (§2)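 NCI Drug Evaluation Branch 60-cell-line screen across leukemia, melanoma, lung, colon, CNS, ovarian, renal, prostate and breast panels. The incubation period is 48 h. Parameters are derived from dose–response data: GI50 is the concentration giving 50% decrease in net growth, TGI is total growth inhibition, and LC50 is net 50% loss of initial cells. Values beyond the tested range are reported as greater or less than the maximum or minimum concentration.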

SK-MEL-2 = assay: Anticancer activity against human SK-MEL-2 cells after 48 hrs; conditions: SK-MEL-2, 48 h
Procedure, shortened: (§3)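 NCI 60-line panel protocol with a 48 h incubation. Per line: GI50 = concentration giving 50% decrease in net cell growth; TGI = total growth inhibition; LC50 = net 50% loss of initial cells. When the level was not reached or was exceeded, the value is given as greater or less than the highest or lowest concentration tested.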

SK-MEL-5 = assay: Anticancer activity against human SK-MEL-5 cells after 48 hrs; conditions: SK-MEL-5, 48 h; procedure, shortened: as §3
UO-31 = assay: Anticancer activity against human UO31 cells after 48 hrs; conditions: UO-31, 48 h; for CC50: read-out: LC50 (the source's name); procedure, shortened: as §1
U-251 = assay: Anticancer activity against human U251 cells after 48 hrs; conditions: U-251, 48 h; for CC50: read-out: LC50 (the source's name); procedure, shortened: as §1
NCI-H460 = assay: Anticancer activity against human NCI-H460 cells after 48 hrs; conditions: NCI-H460, 48 h; procedure, shortened: as §3
RPMI-8226 = assay: Anticancer activity against human RPMI8226 cells after 48 hrs; conditions: RPMI-8226, 48 h; procedure, shortened: as §3
COLO 205 = assay: Anticancer activity against human COLO205 cells after 48 hrs; conditions: COLO 205, 48 h; procedure, shortened: as §2
PC-3 = assay: Anticancer activity against human PC3 cells after 48 hrs; conditions: PC-3, 48 h; for CC50: read-out: LC50 (the source's name); procedure, shortened: as §3
A549 = assay: Anticancer activity against human A549 cells after 48 hrs; conditions: A549, 48 h; procedure, shortened: as §2
HCT-116 = assay: Anticancer activity against human HCT116 cells after 48 hrs; conditions: HCT-116, 48 h; for CC50: read-out: LC50 (the source's name); procedure, shortened: as §2
EKVX = assay: Anticancer activity against human EKVX cells after 48 hrs; conditions: for CC50: read-out: LC50 (the source's name); procedure, shortened: as §2
KM12 = assay: Anticancer activity against human KM12 cells after 48 hrs; conditions: KM12, 48 h; procedure, shortened: as §2
A498 = assay: Anticancer activity against human A498 cells after 48 hrs; conditions: A498, 48 h; for CC50: read-out: LC50 (the source's name); procedure, shortened: as §2
ACHN = assay: Anticancer activity against human ACHN cells after 48 hrs; conditions: for CC50: read-out: LC50 (the source's name); procedure, shortened: as §2
Rattus norvegicus = assay: Antiinflammatory activity in Wistar rat assessed as inhibition of carrageenan-induced hind paw edema at 20 mg/kg, po administered 30 mins before carrageenan challenge measured after 3 hrs by plethysmometer
Procedure, shortened: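 Wistar rats of either sex, 150–175 g, fasted 16 h, n = 6 per group. Compound given orally at 20 mg/kg as a suspension in 1% CMC in water (10 mL/kg); controls got vehicle only. After 30 min, 0.1 mL of 1% carrageenan in saline was injected subplantar into the left hind paw. Paw volume was measured by plethysmometer at 0, 3 and 5 h. Inhibition = (1 − Vt/Vc) × 100, reported as mean ± SEM.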

SF-295 = assay: Anticancer activity against human SF295 cells after 48 hrs; conditions: SF-295, 48 h; procedure, shortened: as §3
NCI-H522 = assay: Anticancer activity against human NCI-H522 cells after 48 hrs; conditions: NCI-H522, 48 h; procedure, shortened: as §3
MDA-MB-231 = assay: Anticancer activity against human MDA-MB-231 cells after 48 hrs; conditions: MDA-MB-231, 48 h; for CC50: read-out: LC50 (the source's name); procedure, shortened: as §2
HOP-62 = assay: Anticancer activity against human HOP62 cells after 48 hrs; conditions: HOP-62, 48 h; procedure, shortened: as §2
786-0 = assay: Anticancer activity against human 786-0 cells after 48 hrs; conditions: 786-0, 48 h; for CC50: read-out: LC50 (the source's name); procedure, shortened: as §2
Malme-3M = assay: Anticancer activity against human MALME-3M cells after 48 hrs; conditions: for CC50: read-out: LC50 (the source's name); procedure, shortened: as §2
HOP-92 = assay: Anticancer activity against human HOP92 cells after 48 hrs; conditions: HOP-92, 48 h; for CC50: read-out: LC50 (the source's name); procedure, shortened: as §2
UACC-257 = assay: Anticancer activity against human UACC257 cells after 48 hrs; conditions: UACC-257, 48 h; procedure, shortened: as §1
OVCAR-8 = assay: Anticancer activity against human OVCAR8 cells after 48 hrs; conditions: OVCAR-8, 48 h; for CC50: read-out: LC50 (the source's name); procedure, shortened: as §3
SN12C = assay: Anticancer activity against human SN12C cells after 48 hrs; procedure, shortened: as §3
HCT-15 = assay: Anticancer activity against human HCT15 cells after 48 hrs; conditions: HCT-15, 48 h; for CC50: read-out: LC50 (the source's name); procedure, shortened: as §2
CAKI-1 = assay: Anticancer activity against human Caki1 cells after 48 hrs; conditions: CAKI-1, 48 h; procedure, shortened: as §2

## COc1ccc(C2CC(c3cc(Cl)c(C)cc3O)=NN2c2ccc(S(N)(=O)=O)cc2)cc1OC (configuration not stated)
TK-10
  GI50: 3.97 µM
  LC50: > 100 µM
  TGI: 18.4 µM
CCRF-CEM
  GI50: 5.35 µM
  LC50 (concentration causing net 50% loss of initial cells): > 100 µM
  TGI: > 100 µM
SK-MEL-2
  GI50: 5.87 µM
  LC50: > 100 µM
  TGI: 32.7 µM
SK-MEL-5
  GI50: 4.28 µM
  LC50: 39.7 µM
  TGI: 15.2 µM
UO-31
  GI50: 3.3 µM
  CC50: > 100 µM
U-251
  GI50: 3.71 µM
  TGI: 14 µM
  CC50: 48.2 µM
NCI-H460
  GI50: 2.5 µM
  LC50 (50% lethal concentration): 22 µM
  TGI: 5.85 µM
RPMI-8226
  GI50: 4.1 µM
  LC50 (concentration for net 50% loss of initial cells): > 100 µM
  TGI: 100 µM
COLO 205
  GI50: 1.93 µM
  LC50 (concentration giving net 50% loss of initial cells): 6.02 µM
  TGI: 3.41 µM
PC-3
  GI50: 2.61 µM
  TGI: 13.7 µM
  CC50: > 100 µM
A549
  GI50: 3.54 µM
  LC50 (net 50% loss of initial cells): > 100 µM
  TGI: 19.7 µM
HCT-116
  GI50: 1.72 µM
  TGI: 4.36 µM
  CC50: 12.4 µM
EKVX
  GI50: 4.15 µM
  TGI: 100 µM
  CC50: > 100 µM
KM12
  GI50: 3.07 µM
  LC50 (concentration causing net 50% loss of initial cells): 49.2 µM
  TGI: 8.77 µM
A498
  GI50: 3.98 µM
  TGI: 24.7 µM
  CC50: > 100 µM
ACHN
  GI50: 3.15 µM
  TGI: 12.2 µM
  CC50: > 100 µM
Rattus norvegicus
  inhibition in vivo at 20 mg/kg: 60.5%
SF-295
  GI50: 2.7 µM
  LC50 (concentration giving net 50% loss of initial cells): 0.34 µM
  TGI: 6.24 µM
NCI-H522
  GI50: 2.95 µM
  LC50 (concentration killing 50% of initial cells): 69.3 µM
  TGI: 9.61 µM
MDA-MB-231
  GI50: 3.81 µM
  TGI: 12.5 µM
  CC50: 40.4 µM
HOP-62
  GI50: 3.92 µM
  LC50 (concentration for 50% net loss of initial cells): 52.4 µM
  TGI: 14.1 µM
786-0
  GI50: 2.37 µM
  TGI: 5.04 µM
  CC50: > 100 µM
Malme-3M
  GI50: 3.65 µM
  TGI: 24.6 µM
  CC50: > 100 µM
HOP-92
  GI50: 1.81 µM
  TGI: 7.42 µM
  CC50: > 100 µM
UACC-257
  GI50: 4.22 µM
  LC50: > 100 µM
  TGI: 19.7 µM
OVCAR-8
  GI50: 3.39 µM
  TGI: 17.9 µM
  CC50: > 100 µM
SN12C
  GI50: 3.7 µM
  LC50: > 100 µM
  TGI: 30 µM
HCT-15
  GI50: 3.32 µM
  TGI: 20.2 µM
  CC50: > 100 µM
CAKI-1
  GI50: 2.78 µM
  LC50 (concentration giving 50% net loss of initial cells): > 100 µM

## Cc1cc(O)c(C2=NN(c3ccc(S(N)(=O)=O)cc3)C(c3ccccc3Cl)C2)cc1Cl (configuration not stated)
TK-10
  GI50: 2.64 µM
  LC50: 33.9 µM
  TGI: 5.86 µM
CCRF-CEM
  GI50: 4.81 µM
  LC50 (concentration causing net 50% loss of initial cells): > 100 µM
  TGI: > 100 µM
SK-MEL-2
  GI50: 11.9 µM
  LC50: 81.1 µM
  TGI: 31 µM
SK-MEL-5
  GI50: 3.85 µM
  LC50: 36 µM
  TGI: 12.3 µM
UO-31
  GI50: 2.66 µM
  TGI: 16.2 µM
  CC50: 48 µM
U-251
  GI50: 2.25 µM
  TGI: 5.02 µM
  CC50: 36.9 µM
NCI-H460
  GI50: 2.16 µM
  LC50 (50% lethal concentration): 8.21 µM
  TGI: 4.21 µM
RPMI-8226
  GI50: 2.97 µM
  LC50 (concentration for net 50% loss of initial cells): > 100 µM
  TGI: 8.35 µM
COLO 205
  GI50: 1.81 µM
  LC50 (concentration giving net 50% loss of initial cells): 6.03 µM
  TGI: 3.31 µM
PC-3
  GI50: 1.58 µM
  TGI: 3.32 µM
  CC50: 6.98 µM
A549
  GI50: 3.82 µM
  LC50 (net 50% loss of initial cells): > 100 µM
  TGI: 19.3 µM
HCT-116
  GI50: 1.76 µM
  TGI: 3.15 µM
  CC50: 5.61 µM
EKVX
  GI50: 1.95 µM
  TGI: 4.6 µM
  CC50: > 100 µM
KM12
  GI50: 1.98 µM
  TGI: 3.66 µM
A498
  GI50: 5.01 µM
  TGI: 20.5 µM
  CC50: 61.4 µM
ACHN
  GI50: 3.34 µM
  TGI: 11 µM
  CC50: 34.3 µM
Rattus norvegicus
  inhibition in vivo at 20 mg/kg: 55.3%
SF-295
  GI50: 1.59 µM
  LC50 (concentration giving net 50% loss of initial cells): 6.34 µM
  TGI: 3.18 µM
NCI-H522
  GI50: 1.89 µM
  LC50 (concentration killing 50% of initial cells): 8.33 µM
  TGI: 3.97 µM
MDA-MB-231
  GI50: 2.14 µM
  TGI: 4.52 µM
  CC50: 9.52 µM
HOP-62
  GI50: 2.03 µM
  LC50 (concentration for 50% net loss of initial cells): 8.53 µM
  TGI: 4.16 µM
786-0
  GI50: 2.25 µM
  TGI: 4.52 µM
  CC50: 9.1 µM
Malme-3M
  GI50: 2.62 µM
  TGI: 6.46 µM
  CC50: > 100 µM
HOP-92
  GI50: 1.94 µM
  TGI: 6.32 µM
  CC50: 3.12 µM
UACC-257
  GI50: 11.8 µM
  LC50: > 100 µM
  TGI: 79.6 µM
OVCAR-8
  GI50: 2.94 µM
  TGI: 11.2 µM
  CC50: > 100 µM
SN12C
  GI50: 2.55 µM
  LC50: 29.4 µM
  TGI: 6.32 µM
HCT-15
  GI50: 3.69 µM
  TGI: 16.6 µM
  CC50: > 100 µM
CAKI-1
  GI50: 1.78 µM
  LC50 (concentration giving 50% net loss of initial cells): 8.95 µM
  TGI: 3.99 µM
